Reference: ChEMBL document CHEMBL4257543, “Structural optimization and antibacterial evaluation of rhodomyrtosone B analogues against MRSA strains” (Medchemcomm, 2018)
≈ marks a conversion by molar mass, not a printed value. Calls of active or inactive are those of the source.

Tests used:
Staphylococcus aureus [1] = test: Antibacterial activity against Staphylococcus aureus ATCC 6538 by micro dilution susceptibility test; assay type: functional
Summary of the method: (§1)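 Microbroth dilution MIC in Mueller–Hinton broth following CLSI guidelines, vancomycin as positive control; resazurin added as visible growth indicator. Assays run at least in triplicate.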

[2] = Selectivity ratio of MIC for vancomycin-resistant Enterococcus faecium to MIC for methicillin-resistant Staphylococcus aureus JCSC 4788; assay type: functional
Staphylococcus aureus [3] = test: Antibacterial activity against methicillin-resistant Staphylococcus aureus NCTC 10442 by micro dilution susceptibility test; assay type: functional; summary of the method: as §1
Staphylococcus aureus [4] = test: Induction of membrane disruption in methicillin-resistant Staphylococcus aureus JCSC 4788 assessed as increase in fluorescence intensity at MIC measured after 3 hrs by SYTOX green dye based fluorescence assay; assay type: functional, organism-based
Summary of the method: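 Exponential-phase MRSA JCSC 4788 washed and set to OD620 0.4 in 0.85% NaCl, exposed to serial compound concentrations for 3 h, then 3 μM SYTOX Green for 20 min. Fluorescence read at ex 504/em 523 nm with melittin as positive control and vancomycin as comparator; mean ± SD, n = 3.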

Staphylococcus aureus [5] = test: Antibacterial activity against methicillin-resistant Staphylococcus aureus JCSC 4788 in Balb/c mouse skin infection model assessed as reduction in infection-induced morbidity by measuring increase in body weight at 40 ug administered as single dose via intradermal route measured daily for 11 days; assay type: functional, organism-based
Summary of the method: (§2)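 Female BALB/c mice (18–20 g) injected intradermally in abdominal skin with 0.1 mL of MRSA JCSC 4788 (1×10^8 CFU) mixed with a single 40 μg dose in DMSO; DMSO-vehicle controls. Body weight and lesion size recorded daily for 11 days, ulcers imaged at 3 and 8 days; n = 6, mean ± SD.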

Staphylococcus aureus [6] = test: Bactericidal activity against methicillin-resistant Staphylococcus aureus JCSC 4788 assessed as reduction in bacterial growth at 0.5 to 1 times MIC measured within 8 hrs by time kill assay relative to control; assay type: functional; design: scale not given: the % may be the effect or the level left
Summary of the method: (§3)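 Time-kill per CLSI: overnight MRSA JCSC 4788 adjusted in 0.85% NaCl to 10^6–10^7 CFU mL−1 and exposed to 0.5×, 1×, 2× and 4× MIC at 35 °C, vancomycin as comparator. Viable plate counts at 0.5, 2, 4, 8 and 24 h; two independent experiments.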

Staphylococcus aureus [7] = test: Selectivity ratio of MIC for methicillin-resistant Staphylococcus aureus NCTC 10442 to MIC for methicillin-resistant Staphylococcus aureus JCSC 4788; assay type: functional
Staphylococcus aureus [8] = test: Bactericidal activity against methicillin-resistant Staphylococcus aureus JCSC 4788 assessed as reduction in colony forming units at 2 times MIC measured after 2 hrs by time kill assay relative to control; assay type: functional; design: scale not given: the % may be the effect or the level left; summary of the method: as §3
Staphylococcus aureus [9] = test: Antibacterial activity against methicillin-resistant Staphylococcus aureus N315 by micro dilution susceptibility test; assay type: functional; summary of the method: as §1
MCF7 = test: Cytotoxicity against human MCF7 cells by MTT assay; assay type: cell-based
Summary of the method: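 MTT viability assay after 24 h exposure to compound at 1.5625–100 µg mL⁻¹; control cells received DMSO at 0.5% (highest test-well level); IC50 given as mean ± SD of at least triplicate runs.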

Paenibacillus polymyxa = test: Antibacterial activity against Bacillus polymyxa GIM 1.467 by micro dilution susceptibility test; assay type: functional
Summary of the method: (§4)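 Microbroth dilution MIC in Mueller–Hinton broth following CLSI guidelines, with vancomycin as positive control; assays run at least in triplicate.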

Staphylococcus aureus [10] = test: Antibacterial activity against methicillin-resistant Staphylococcus aureus JCSC 4788 at sub-MIC re-passaged at 24 hrs intervals for 20 times by micro dilution susceptibility test; assay type: functional, organism-based
Summary of the method: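 Exponential-phase MRSA JCSC 4788 at 37 °C passaged into fresh MHB containing compound at a sub-inhibitory concentration and re-passaged at 24 h intervals up to at least 20 passages; MIC then redetermined by CLSI microbroth dilution in MHB. Resistance defined as a more than 4-fold increase over the initial MIC.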

Cutibacterium acnes = test: Antibacterial activity against Propionicibacterium acnes ATCC 6919 by micro dilution susceptibility test; assay type: functional
Summary of the method: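 Microbroth dilution MIC in Mueller–Hinton broth following CLSI guidelines; […]; resazurin added as visible growth indicator; vancomycin positive control; at least triplicate.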

Staphylococcus aureus [11] = test: Induction of cytoplasmic membrane hyperpolarization in methicillin-resistant Staphylococcus aureus JCSC 4788 at 1 to 2 times MIC measured after 2 mins by Disc3(5) staining based fluorescence spectrophotometric method; assay type: functional, organism-based
Summary of the method: (§5)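 Exponential-phase MRSA JCSC 4788 washed and set to OD620 0.1 in 5 mM HEPES pH 7. Cells loaded with 0.4 μM DiSC3(5) plus 100 mM KCl for 20 min at 37 °C with agitation. Compound added at 0.5–8× MIC and fluorescence followed at ex 660/em 670 nm; mean ± SD.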

Staphylococcus aureus [12] = test: Antibacterial activity against Staphylococcus aureus CMCC 26003 by micro dilution susceptibility test; assay type: functional; summary of the method: as §1
Staphylococcus aureus [13] = test: Antibacterial activity against methicillin-resistant Staphylococcus aureus 85/2082 by micro dilution susceptibility test; assay type: functional; summary of the method: as §1
[14] = tested on: Staphylococcus epidermidis; test: Antibacterial activity against Staphylococcus epidermidis ATCC 12228 by micro dilution susceptibility test; assay type: functional; summary of the method: as §4
[15] = Selectivity ratio of MIC for methicillin-resistant Staphylococcus aureus N315 to MIC for methicillin-resistant Staphylococcus aureus JCSC 4788; assay type: functional
Staphylococcus aureus [16] = test: Selectivity ratio of MIC for methicillin-resistant Staphylococcus aureus 85/2082 to MIC for methicillin-resistant Staphylococcus aureus JCSC 4788; assay type: functional
Staphylococcus aureus [17] = test: Induction of cytoplasmic membrane depolarization in methicillin-resistant Staphylococcus aureus JCSC 4788 at 0.5 to 2 times MIC measured within 1 min by Disc3(5) staining based fluorescence spectrophotometric method; assay type: functional, organism-based; summary of the method: as §5
Enterococcus faecalis = test: Antibacterial activity against Enterococcus faecalis ATCC 29212 by micro dilution susceptibility test; assay type: functional; summary of the method: as §4
Staphylococcus aureus [18] = test: Induction of morphological changes in methicillin-resistant Staphylococcus aureus JCSC 4788 assessed as cytoplasmic membrane disruption at 4 times MIC measured after 3 hrs scanning electron microscopic analysis; assay type: functional, organism-based
Summary of the method: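 Exponential-phase MRSA JCSC 4788 treated at 37 °C and washed. Cells prefixed overnight in 0.1 M phosphate pH 7.2 with 2% glutaraldehyde and 2.5% paraformaldehyde, then post-fixed in 1% OsO4 for 2 h. Samples ethanol-dehydrated, freeze-dried, gold-coated and imaged by SEM.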

Staphylococcus aureus [19] = test: Antibacterial activity against methicillin-resistant Staphylococcus aureus JCSC 4788 in Balb/c mouse skin infection model assessed as reduction in skin ulcer formation at 40 ug administered as single dose via intradermal route measured 3 to 8 days post-infection; assay type: functional, organism-based; summary of the method: as §2
Staphylococcus aureus [20] = test: Antibacterial activity against methicillin-resistant Staphylococcus aureus JCSC 4469 by micro dilution susceptibility test; assay type: functional; summary of the method: as §1
Staphylococcus aureus [21] = test: Antibacterial activity against methicillin-resistant Staphylococcus aureus JCSC 4788 in Balb/c mouse skin infection model assessed as reduction in infection-induced morbidity by measuring decrease in wound size at 40 ug administered as single dose via intradermal route measured daily for 11 days; assay type: functional, organism-based; summary of the method: as §2
Staphylococcus aureus [22] = test: Induction of cytoplasmic membrane disruption in methicillin-resistant Staphylococcus aureus JCSC 4788 measured after 3 hrs by SYTOX green dye based fluorescence microscopic analysis; assay type: functional, organism-based
Summary of the method: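 MRSA JCSC 4788 suspension (OD620 0.4) treated with compound or vancomycin for 3 h, stained with 3 μM SYTOX Green, fixed on glass slides and viewed by fluorescence microscopy at 485 nm excitation.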

CCCCCCCC(=O)c1c(O)cc(O)c2c1OC1=C(C(=O)C(C)(C)C(=O)C1(C)C)C2CC(C)C (stereo unspecified)
MIC (Staphylococcus aureus [1]): 0.25 µg/mL (≈ 0.516 µM)
Selectivity ratio [2]: 0.5 to 2
MIC (Staphylococcus aureus [3]): 0.5 µg/mL (≈ 1.03 µM)
Activity (Staphylococcus aureus [4]): Active
Activity (Staphylococcus aureus [5]): Active
Activity (Staphylococcus aureus [6]): >90%
Selectivity ratio (Staphylococcus aureus [7]): 0.5 - 2
Activity (Staphylococcus aureus [8]): 99.9%
MIC (Staphylococcus aureus [9]): 0.25 µg/mL (≈ 0.516 µM)
IC50 (MCF7): 9.98 µg/mL (≈ 20.6 µM)
MIC (Paenibacillus polymyxa): > 32 µg/mL
Activity (Staphylococcus aureus [10]): Active
MIC (Cutibacterium acnes): 0.25 µg/mL (≈ 0.516 µM)
Activity (Staphylococcus aureus [11]): Active
MIC (Staphylococcus aureus [12]): 0.25 µg/mL (≈ 0.516 µM)
MIC (Staphylococcus aureus [13]): 0.25 µg/mL (≈ 0.516 µM)
MIC [14]: 0.25 µg/mL (≈ 0.516 µM)
Selectivity ratio [15]: 0.5 to 2
Selectivity ratio (Staphylococcus aureus [16]): 0.5 - 2
Activity (Staphylococcus aureus [17]): Active
MIC (Enterococcus faecalis): 0.25 µg/mL (≈ 0.516 µM)
Activity (Staphylococcus aureus [18]): Active
Activity (Staphylococcus aureus [19]): Active
MIC (Staphylococcus aureus [20]): 0.25 µg/mL (≈ 0.516 µM)
Activity (Staphylococcus aureus [21]): Active
Activity (Staphylococcus aureus [22]): Active
